Screening results (PubChem BioAssay)
Shown are actives, neighbours in structure and some others; about 1.6% of the full set was active somewhere.
Diaphorase inh: counter-screen for diaphorase-based assays: diaphorase inhibitors and chemical oxidizers; diaphorase resazurin-to-resorufin fluorescence, NADH, 16 min; bacterial (C. kluyveri) enzyme, not human; inhibition, % at 20 µM; 0.69% of 190,000 active; AID 1217;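 active means primary screen inhibition at 20 µM above a set limit, cut at about 50% in these data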;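 further: plate controls were DMSO with full reaction for no effect and wells lacking NADH for full effect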
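Detection: fluorescence of resorufin formed from resazurin, Ex 544/Em 590 nm; test system: Clostridium kluyveri diaphorase enzyme; amount: 0.14 U/mL diaphorase, enzyme working solution; times: 16-min room-temperature incubation before reading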
ABCB1 inh: human ABCB1 inhibition, ABCG2 as counter-screen | P08183 | CCRF-Adr cells, JC-1 efflux, flow cytometry | inhibition, % at 6.6 µM | 0.067% of 190,000 active; in the data active means inhibition above about 40%;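 further: 0% = vehicle and 100% = reference inhibitor; higher value means more JC-1 retained so stronger ABCB1 efflux block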
Target sequence (P08183 whole entry, looked up): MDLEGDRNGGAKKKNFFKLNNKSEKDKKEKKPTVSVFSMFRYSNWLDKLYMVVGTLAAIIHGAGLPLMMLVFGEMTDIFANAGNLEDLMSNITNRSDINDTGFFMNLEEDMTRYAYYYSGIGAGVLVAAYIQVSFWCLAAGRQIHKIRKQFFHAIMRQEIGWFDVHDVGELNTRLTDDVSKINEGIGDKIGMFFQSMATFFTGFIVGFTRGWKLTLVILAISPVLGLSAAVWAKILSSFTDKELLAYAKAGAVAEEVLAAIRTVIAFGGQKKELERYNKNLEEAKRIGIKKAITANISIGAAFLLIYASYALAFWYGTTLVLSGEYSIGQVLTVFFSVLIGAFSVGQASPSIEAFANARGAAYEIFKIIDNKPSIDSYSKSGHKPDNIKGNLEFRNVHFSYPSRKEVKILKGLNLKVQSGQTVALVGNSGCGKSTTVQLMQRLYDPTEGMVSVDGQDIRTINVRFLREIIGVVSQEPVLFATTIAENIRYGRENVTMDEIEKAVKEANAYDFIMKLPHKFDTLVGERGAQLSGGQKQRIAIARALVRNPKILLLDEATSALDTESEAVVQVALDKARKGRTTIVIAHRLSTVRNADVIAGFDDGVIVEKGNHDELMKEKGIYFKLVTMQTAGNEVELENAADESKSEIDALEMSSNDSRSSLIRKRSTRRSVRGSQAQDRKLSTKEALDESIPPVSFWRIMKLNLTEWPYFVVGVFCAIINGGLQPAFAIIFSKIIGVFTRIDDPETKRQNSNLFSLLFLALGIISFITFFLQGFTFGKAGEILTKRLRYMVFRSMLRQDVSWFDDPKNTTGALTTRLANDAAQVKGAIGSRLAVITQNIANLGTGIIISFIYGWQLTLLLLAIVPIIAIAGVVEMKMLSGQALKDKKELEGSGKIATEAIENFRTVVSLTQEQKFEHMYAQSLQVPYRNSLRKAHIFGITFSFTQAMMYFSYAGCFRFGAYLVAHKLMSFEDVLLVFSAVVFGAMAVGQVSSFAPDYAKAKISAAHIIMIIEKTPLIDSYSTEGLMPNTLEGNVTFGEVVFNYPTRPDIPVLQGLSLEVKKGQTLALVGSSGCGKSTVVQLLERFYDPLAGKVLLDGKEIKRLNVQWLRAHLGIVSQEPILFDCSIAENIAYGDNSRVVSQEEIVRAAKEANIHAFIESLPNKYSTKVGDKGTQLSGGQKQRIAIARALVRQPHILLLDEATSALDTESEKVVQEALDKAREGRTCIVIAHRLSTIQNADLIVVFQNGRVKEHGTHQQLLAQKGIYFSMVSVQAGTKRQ
Diaph act CS: diaphorase activation or chemical reduction counter-screen | Diaphorase/resazurin coupled assay, resorufin fluorescence, 16 min; active compounds read high; 1 = vehicle wells, 0 = NADH-free wells | activation factor at 20 µM | 0.005% of 190,000 active | AID 1229;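 active means diaphorase activity raised at least twofold by the compound at 20 µM; inactive means activation factor below 2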
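Material: purified diaphorase enzyme from Clostridium kluyveri / Medium: HEPES pH 7.4 buffer with MgCl2 and Tween 20 / Schedule: enzyme reaction of 16 min at room temperature / Measured by: resorufin fluorescence, excitation 544 nm, emission 590 nm / Evaluation: rise in resorufin formation, marking diaphorase activation or chemical reduction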
NCF1 inh: blocks human p47phox regulatory protein of NADPH oxidases; p47phox/p22phox peptide binding, fluorescence polarization, 2 h; inhibition, % at 24.7 µM; 0.53% of 220,000 active; P14598;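 active means inhibition above about 30%, limit read from the data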;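 further: 0% = p47phox with labelled peptide and 100% = labelled peptide alone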
ABCG2 block: inhibitors of human ABCG2 transporter, ABCB1 counter-screen; Q9UNQ0; IgMXP3 cells, JC-1 efflux, flow cytometry; inhibition, % at 6.6 µM; 0.1% of 190,000 active; AID 1325;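 active means inhibition above 80%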;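 further: 0% = DMSO and 100% = nicardipine control wells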
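Incubation: cells with compound and JC-1, 10 min at 25 °C, rotating, no wash / Test system: IgMXP3 (ABCG2) plus far-red-tagged CCRF-Adr (ABCB1) cells / Compound dosing: one concentration, 6.6 µM final / Also added: JC-1 fluorescent substrate / Evaluation: efflux inhibition in percent versus controls / Detection: flow cytometry, 530 nm JC-1 signal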
Efa HMGR inh: inhibitors of class II HMG-CoA reductase from Enterococcus faecalis; inhibition, % at 10 µM; purified E. faecalis HMGR, NADPH absorbance 340 nm kinetic; AID 1066; 0.41% of 190,000 active;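 active means inhibition above a set limit, the median over all tested compounds plus 3 SD, cut at about 9.5% in these data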;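 further: enzyme runs in reverse so mevalonate oxidation gives rising NADPH absorbance; 0% = complete reaction with DMSO and 100% = background rate lacking mevalonate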
ABCB1 single pt: confirmation of human ABCB1 transporter inhibitors, ABCG2 counter-screen. shares compounds with ABCG2 block. CCRF-Adr cells, JC-1 efflux, flow cytometry. inhibition, % at 6.6 µM. 7% of 270 active. AID 1451;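 active means inhibition of pump activity above 50%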;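 further: 0% = DMSO and 100% = nicardipine full pump inhibition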
ABCG2 single pt: inhibits human ABCG2 efflux, confirmed at single point; inhibition, % at 6.6 µM; 6% of 270 active; AID 1453; IgMXP3 cells, JC-1 efflux, flow cytometry; shares compounds with ABCG2 block;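 active means inhibition above 50%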;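 further: 0% = DMSO wells and 100% = nicardipine pump inhibitor wells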
IgMXP3 autofluor: counter-screen for ABCG2 inhibitors: compound fluorescence in IgMXP3 cells | 30% of 270 active | shares compounds with ABCG2 block | compound autofluorescence 488/530 nm, flow; active compounds read high | fluorescence at 6.6 µM | AID 1480;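 active means fluorescence in ABCG2-expressing cells above the plate's control-well mean plus 3 SD, cut at about 15 in these data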;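 further: median cell fluorescence with compound minus that of DMSO-treated control cells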
CCRF-Adr fluor: counter-screen for ABCB1 inhibitors: compound fluorescence in CCRF-Adr cells; shares compounds with ABCG2 block; compound autofluorescence 488/530 nm, flow cytometry; active compounds read high; fluorescence at 6.6 µM; 30% of 270 active;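 active means fluorescence beyond the plate control mean plus 3 SD, with a fluorescence-to-maximum score over 2, cut at about 25 in these data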
* = called active by the depositor.

`Cc1ccc(CN2CCN(Cc3ccc(C)s3)CC2CCO)cc1` (stereo unspecified) gave Diaphorase inh 6, ABCB1 inh 2, Diaph act CS 0.9, NCF1 inh -5, ABCG2 block -1 and Efa HMGR inh -1.
For COn1c(-c2ccccc2)nc2c1CCc1c-2no[n+]1[O-] the results were Diaphorase inh 16, ABCB1 inh -1, Diaph act CS 0.8, NCF1 inh -6, ABCG2 block 74, Efa HMGR inh 0, ABCB1 single pt -1, ABCG2 single pt 28, IgMXP3 autofluor 0.61 and CCRF-Adr fluor -3.
For COc1ccccc1NC(=O)COc1ccc(/C=N/NC(=O)CSCc2ccc(Cl)cc2)cc1 the results were Diaphorase inh -7, ABCB1 inh 0, Diaph act CS 1.1, NCF1 inh 15, ABCG2 block 3 and Efa HMGR inh -3.
Fc1ccc(NC2=NCCCCC2)cc1 was read as Diaphorase inh 3, ABCB1 inh 2, Diaph act CS 1, NCF1 inh -2, ABCG2 block 14 and Efa HMGR inh -3.
Screening O=C(Nc1ccc2c(c1)oc1ccccc12)C1CC1 returned Diaphorase inh 7, ABCB1 inh 0, Diaph act CS 0.9, NCF1 inh -13, ABCG2 block 38 and Efa HMGR inh -1.
COCCn1c(C)cc(C(=O)CSc2cc(C)c3ccccc3n2)c1C was read as Diaphorase inh 10, ABCB1 inh 3, Diaph act CS 0.9, NCF1 inh -17, ABCG2 block 92*, Efa HMGR inh -8, ABCB1 single pt 1, ABCG2 single pt 19, IgMXP3 autofluor 0.71 and CCRF-Adr fluor 2.6.
For O=C(COC(=O)CCc1nc2ccccc2c(=O)[nH]1)NC1CCS(=O)(=O)C1 (stereo unspecified) the results were Diaphorase inh 11, ABCB1 inh 0, Diaph act CS 0.9, NCF1 inh -9, ABCG2 block 0 and Efa HMGR inh 3.
Screening CCOC(=O)c1c(C)nc2sc3c(=O)n(-c4ccc(C(C)=O)cc4)nnc3c2c1-c1ccc(Cl)cc1 returned Diaphorase inh 22, ABCB1 inh 1, Diaph act CS 0.8, NCF1 inh 60*, ABCG2 block 1 and Efa HMGR inh -1.
`N#CC1=C2SCN(c3ccccc3)CN2C(=O)CC1c1c(Cl)cccc1Cl` (stereo unspecified) gave Diaphorase inh 51*, ABCB1 inh 0, Diaph act CS 0.5, NCF1 inh -6, ABCG2 block -1 and Efa HMGR inh 1.
For Oc1ccc(Nc2ccnc3cc(Cl)ccc23)cc1 the results were NCF1 inh -3.
`COc1ccc(F)cc1C(=O)C1CCCN(Cc2cnc(N3CCCC3)s2)C1` (stereo unspecified) gave Diaphorase inh 10, ABCB1 inh 1, Diaph act CS 0.9, NCF1 inh 4, ABCG2 block 1 and Efa HMGR inh 0.
For COc1ccc(NC(=O)CN(c2ccccc2)S(=O)(=O)N(C)C)cc1Cl the results were Diaphorase inh 68*, ABCB1 inh 0, Diaph act CS 0.3, NCF1 inh -8, ABCG2 block 2 and Efa HMGR inh -3.
Cn1c(SCC(=O)N2c3ccccc3Sc3ccccc32)nc2ccccc21 was read as Diaphorase inh 24, ABCB1 inh 1, Diaph act CS 0.8, NCF1 inh -17, ABCG2 block 0 and Efa HMGR inh -7.
Screening N#Cc1ccc(-c2ccc(OCC(=O)NCCc3ccccc3)cc2)cc1 returned Diaphorase inh 11, ABCB1 inh 0, Diaph act CS 0.9, NCF1 inh -2, ABCG2 block 82*, Efa HMGR inh -5, ABCB1 single pt 0, ABCG2 single pt 32, IgMXP3 autofluor 2.8 and CCRF-Adr fluor 31*.
CC1(C)Cc2ccccc2/C(=C/C(=O)N2CCCCCC2)N1 was read as Diaphorase inh 12, ABCB1 inh 0, Diaph act CS 0.9, NCF1 inh -2, ABCG2 block 2 and Efa HMGR inh -1.
For Cc1cc(C)nc(SCc2ccc(C(=O)N/N=C/c3ccncc3)cc2)n1 the results were Diaphorase inh 8, ABCB1 inh 0, Diaph act CS 0.9, NCF1 inh -11, ABCG2 block 14 and Efa HMGR inh 2.
`Cc1cc(NC(=O)CN2CC(C)OC(C)C2)n(-c2nc3ccccc3s2)n1` (stereo unspecified) gave Diaphorase inh -15, ABCB1 inh 9, Diaph act CS 1.1, NCF1 inh -4, ABCG2 block 48 and Efa HMGR inh -4.
`CC(NC(=O)c1ccccc1N)c1ccccc1` (stereo unspecified) gave Diaphorase inh -12, ABCB1 inh 0, Diaph act CS 1.1, NCF1 inh -22, ABCG2 block 9 and Efa HMGR inh -6.
Screening CC(C)OC(=O)NCCOC(=O)Nc1cccc(Cl)c1 returned Diaphorase inh 18, ABCB1 inh 0, Diaph act CS 0.8, NCF1 inh -9, ABCG2 block 2 and Efa HMGR inh 0.
For COc1ccccc1OCCOc1ccc(C(=O)c2ccccc2)cc1 the results were Diaphorase inh 21, ABCB1 inh 5, Diaph act CS 0.8, NCF1 inh -7, ABCG2 block 87*, Efa HMGR inh -7, ABCB1 single pt -11, ABCG2 single pt 31, IgMXP3 autofluor 52* and CCRF-Adr fluor 82*.
